LANA DNA inh: inhibitors of KSHV C-LANA binding to DNA, primary screen, biochemical, fluorescence polarization, FAM-LBS DNA, MBP-C-LANA, single point | inhibition, % at 9 µM | 340,000 compounds, 0.078% hits | Kaposi's sarcoma herpesvirus LANA C-terminal domain (residues 932-1162) DNA binding;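 active = highest replicate inhibition at or above 60% at 9 µM, even if other replicates fall short; inactive = all replicates below 60% inhibition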;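 also: 0% = neutral control wells and 100% = 4 µM acridine orange control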
CAL PDZ FP-1: untagged CAL PDZ binding inhibitors, primary screen, biochemical, fluorescence polarization, HTS; inhibition, % at 24.9 µM; 300,000 compounds, 0.92% hits; purified CAL PDZ, TMR-peptide fluorescence polarization, 1 h; Golgi-associated PDZ and coiled-coil motif-containing protein (Homo sapiens), Q9HD26;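 active = mean inhibition of at least 30% with at least half of replicates also reaching 30%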;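 also: 0% = DMSO neutral control and 100% = excess unlabeled competitor peptide PRC23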
A3A deaminase: APOBEC3A ssDNA deaminase inhibitors, primary screen, selectivity assay for APOBEC3G inhibitor project, biochemical, FAM/TAMRA oligo cleavage fluorescence. DNA dC->dU-editing enzyme APOBEC-3A (Homo sapiens), P31941. recombinant A3A, FAM/TAMRA ssDNA deamination fluorescence. inhibition, % at 20 µM. 330,000 compounds, 0.41% hits;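 active = at least 40% inhibition at 20 µM here, with at most 30% in a related deaminase screen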;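 also: plate controls were A3A with DMSO for no effect and wells lacking A3A enzyme for full effect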
Keap1-Nrf2 PPI: Keap1-Nrf2 protein-protein interaction inhibitors, primary screen, biochemical, fluorescence polarization, single point. Kelch-like ECH-associated protein 1 (Homo sapiens), Q14145. Keap1 Kelch-Nrf2 peptide fluorescence polarization, 1536-well. inhibition, % at 9.4 µM. 340,000 compounds, 0.15% hits; in the data active = inhibition above about 12%;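 also: human Keap1 Kelch domain with fluorescein labeled Nrf2 9mer peptide probe; 0% = neutral control wells and 100% = peptide positive control; higher means more block of Keap1 binding to Nrf2 peptide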
Target sequence (Q14145 whole entry, looked up, the tested form may be a part): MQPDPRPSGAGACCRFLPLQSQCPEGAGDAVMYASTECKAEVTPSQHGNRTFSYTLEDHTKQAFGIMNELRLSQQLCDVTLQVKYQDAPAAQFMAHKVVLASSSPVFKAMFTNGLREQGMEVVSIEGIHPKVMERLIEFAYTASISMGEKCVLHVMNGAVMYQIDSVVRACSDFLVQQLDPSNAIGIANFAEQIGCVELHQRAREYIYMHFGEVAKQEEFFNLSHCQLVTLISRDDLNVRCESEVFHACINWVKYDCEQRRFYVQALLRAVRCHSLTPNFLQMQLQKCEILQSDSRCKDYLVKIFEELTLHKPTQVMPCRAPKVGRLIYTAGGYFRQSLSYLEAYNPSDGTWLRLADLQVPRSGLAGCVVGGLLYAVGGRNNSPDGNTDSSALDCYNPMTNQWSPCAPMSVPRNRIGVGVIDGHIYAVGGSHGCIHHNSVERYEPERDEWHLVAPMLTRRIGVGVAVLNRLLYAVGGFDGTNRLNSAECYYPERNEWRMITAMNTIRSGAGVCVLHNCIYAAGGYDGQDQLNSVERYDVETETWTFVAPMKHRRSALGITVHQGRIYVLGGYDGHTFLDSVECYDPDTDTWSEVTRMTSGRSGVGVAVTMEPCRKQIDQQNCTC
APOBEC3G inh: APOBEC3G DNA deaminase inhibitors, primary screen, biochemical, fluorescence, single-stranded DNA substrate, uHTS; recombinant A3G, ssDNA deamination FAM/TAMRA fluorescence; inhibition, % at 20 µM; 330,000 compounds, 0.28% hits; AID 493012, 2011;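 active = inhibition of at least 40% at 20 µM, with no more than 30% in the related APOBEC3A deaminase screen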;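 also: plate controls were DMSO wells with A3G for no effect and wells lacking A3G enzyme for full effect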
CAL PDZ FP-2: CAL PDZ peptide-binding inhibitors, primary screen, biochemical, fluorescence polarization, Cer-tagged CAL PDZ, HTS; Golgi-associated PDZ and coiled-coil motif-containing protein (Homo sapiens), Q9HD26; purified CAL PDZ, TMR-peptide fluorescence polarization, 1 h; inhibition, % at 20 µM; 330,000 compounds, 0.02% hits; AID 504414, 2011;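 active = highest replicate inhibition of at least 40%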;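 also: plate controls were DMSO neutral control wells for no effect and unlabeled competitor peptide control wells for full effect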
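System: purified tagged CAL PDZ domain construct (CerCALP). Schedule: 1 h incubation at room temperature before polarization reading. Medium: 25 mM sodium phosphate pH 7.4, 150 mM NaCl, TCEP, IgG, Thesit. Read-out: percent inhibition from loss of millipolarization. Measured by: FP readout, S and P plane fluorescence. Probe or stimulus: fluorescent TMR peptide probe.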
APOBEC3A confirm: APOBEC3A deaminase inhibitors, retest, confirmation, selectivity assay for APOBEC3G inhibitor project, biochemical, single concentration, fluorescence readout; 1,400 compounds, 63% hits; inhibition, % at 20 µM; shares compounds with A3A deaminase; recombinant A3A, ssDNA deaminase UDG fluorescence assay;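 active = inhibition reaching a set limit, 80% of the first screen's cutoff, at 20 µM in any replicate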;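 also: plate controls were DMSO wells with A3A for no effect and wells lacking A3A enzyme for full effect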
UDG A3A counter: E. coli UDG inhibitors, confirmation, counter-screen for APOBEC3A inhibitor project, biochemical, single concentration, fluorescence, FAM/TAMRA oligo. shares compounds with A3A deaminase. UDG counterscreen, FAM/TAMRA uracil oligo fluorescence. inhibition, % at 20 µM. 1,000 tested, under 10 active. AID 504714, 2011; call rule not given here
An asterisk follows results filed as active; x = no result shown. Rows were chosen to be rich in hits. Some 1.7% of all compounds tested hit in one or more screens of this group.

SMILES	LANA DNA inh	CAL PDZ FP-1	A3A deaminase	Keap1-Nrf2 PPI	APOBEC3G inh	CAL PDZ FP-2	APOBEC3A confirm	UDG A3A counter
O=C(CSc1ccc(-c2ccncc2)nn1)N1CCCCC1	0	0	102*	1	-2	-1	4	6
COc1ccccc1N(CC(=O)Nc1ccc2c(c1)OCO2)S(=O)(=O)c1ccccc1	-1	0	49*	0	17	x	64*	-4
CCC1(c2ccccc2)NC(=O)N(CC(=O)NCc2ccc(OC)cc2)C1=O (centres undefined)	-2	x	1	4	0	0	x	x
CC(Oc1ccc(C#N)cc1)C(=O)N1CC=C(c2ccccc2)CC1 (centres undefined)	2	-3	-2	-5	-1	0	x	x
Cc1cc(/C=C2\SC(=O)N(C)C2=O)c(C)n1-c1ccc(S(N)(=O)=O)cc1	0	-2	50*	-5	16	0	63*	-1
COc1cc(Cl)c(C)cc1NC(=O)CSc1sc2c(O)cc(=O)[nH]c2c1C#N	3	-7	69*	1	26	-1	18*	1
Cn1c(=O)c(C(=O)CCl)c(N)n(Cc2ccccc2)c1=O	0	4	1	0	-4	0	x	x
O=C(O)/C(=C\c1ccc(Cl)c([N+](=O)[O-])c1)c1ccc(S(=O)(=O)N2CCCCC2)s1	2	5	4	-5	0	-1	x	x
COc1cc(C=CC(=O)OCC=Cc2ccc3c(c2)OCO3)cc(OC)c1OC	-1	x	x	3	x	1	x	x
C[n+]1cccc(C(=O)N/N=C/c2ccc3c(c2)OCO3)c1	-1	-5	75*	-5	18	-3	69*	-1
COC(=O)C1=C(C)N(Cc2ccccc2)C(=NCCCCO)N[C@H]1c1ccccc1	x	x	52*	x	19	x	75*	6
CCOC(=O)NC(Nc1ccc(S(N)(=O)=O)cc1)(C(=O)OCC)C(F)(F)F (centres undefined)	1	-1	-2	2	-5	-1	x	x
Cc1cc(C)cc(OCC(=O)N2N=C(C(F)(F)F)CC2(O)C(C)(C)C)c1 (centres undefined)	1	x	56*	0	19	0	48*	-1
O=C(Nc1ccccc1OC(F)F)c1ccccc1	-2	x	-8	-2	-6	-1	x	x
Cc1ccc(NC(=O)CCNS(=O)(=O)c2ccccc2)cc1S(=O)(=O)N1CCOCC1	-1	-2	2	4	5	-1	x	x
CC(C)(CNC(=O)Cc1ccc(Cl)cc1Cl)N1CCCCC1	0	x	0	-4	3	-1	x	x
Cc1ccc(C)c(OCCC(=O)OCC(=O)N2c3ccccc3NC(=O)C2(C)C)c1	-1	x	52*	-4	20	0	56*	3
Cc1ccc(/C=C/c2ccc(N(C)C)cc2)[n+](C)c1	-22	-2	60*	-45	6	0	67*	-3
Oc1ccc(Nc2nc3ccccc3nc2Nc2ccc(O)cc2)cc1	0	-2	42*	0	-7	-1	43*	1
